Data on six compounds can be found in ChEMBL document CHEMBL3407418, “Fragment-based drug discovery of 2-thiazolidinones as BRD4 inhibitors: 2. Structure-based optimization” (J Med Chem, 2015).

The term IC50 denotes the point on the concentration scale where inhibition reaches its midpoint. A high value points to lower potency. As a reminder, the inhibition is the percentage by which the read-out fell short of the control.

Molecules are shown by their SMILES. Activity calls are given as the source filed them. The calls are words filed in the database; no cut-off is given here.

The target of data set [1] is T1, Bromodomain-containing protein 4 (Homo sapiens, UniProt O60885). The experiment in a line: Inhibition of BRD4(1) (unknown origin) incubated for 4 hrs by (+)-JQ1 fluorescent ligand based fluorescence anisotrophy.
Data set [2] concerns HT-29. Nature of the data set: Growth inhibition of human HT-29 cells after 72 hrs by SRB assay. Particulars: HT-29, 72 h. The data set is classed as functional, cell-based. The procedure, abridged:
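HT-29 cells are grown in McCoy's 5A with 10% FBS at 37 °C, 5% CO2. DMSO stocks (0.01 mol/L) are diluted in normal saline just before use. Cells are treated in triplicate with gradient concentrations for 72 h at 37 °C.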
(In general: Sulforhodamine B stains cellular protein and so reports cell mass.)

Data set [3] deals with T2, Cytochrome P450 2D6 (Homo sapiens, UniProt P10635). The experiment in a line: (§1) Inhibition of CYP2D6 in human liver microsomes at 10 uM using dextromethorphan substrate preincubated for 5 mins before NADPH addition and measured after 20 mins post NADPH addition. The data set is classed as ADME. Particulars: microsomes, 20 min, 10 µM. The procedure, abridged:
(§2)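 Human liver microsomes 0.2 mg/mL, 1 mmol NADPH, 100 mmol phosphate pH 7.4, probe cocktail (10 μM midazolam, 100 μM testosterone, 10 μM dextromethorphan, 20 μM diclofenac, 100 μM phenacetin, 100 μM mephenytoin), test compound 10 μM or PBS; organic solvent <1%. 5 min preincubation at 37 °C, NADPH-generating system start, 20 min reaction; inhibition from metabolite formation relative to PBS.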
On the technique in general: Liver microsomes are vesicles of endoplasmic reticulum, rich in cytochrome P450 enzymes.

The target in data set [4] is CYP2C9 (Homo sapiens, UniProt P11712). The experiment in a line: (§3) Inhibition of CYP2C9 in human liver microsomes at 10 uM using diclofenac substrate preincubated for 5 mins before NADPH addition and measured after 20 mins post NADPH addition. The format is ADME. Particulars: liver microsomes, probe diclofenac. In short, it runs like this:
as §2

For data set [5], the target named is T3, CYP1A2 (Homo sapiens, UniProt P05177).
T3 sequence (P05177 whole entry): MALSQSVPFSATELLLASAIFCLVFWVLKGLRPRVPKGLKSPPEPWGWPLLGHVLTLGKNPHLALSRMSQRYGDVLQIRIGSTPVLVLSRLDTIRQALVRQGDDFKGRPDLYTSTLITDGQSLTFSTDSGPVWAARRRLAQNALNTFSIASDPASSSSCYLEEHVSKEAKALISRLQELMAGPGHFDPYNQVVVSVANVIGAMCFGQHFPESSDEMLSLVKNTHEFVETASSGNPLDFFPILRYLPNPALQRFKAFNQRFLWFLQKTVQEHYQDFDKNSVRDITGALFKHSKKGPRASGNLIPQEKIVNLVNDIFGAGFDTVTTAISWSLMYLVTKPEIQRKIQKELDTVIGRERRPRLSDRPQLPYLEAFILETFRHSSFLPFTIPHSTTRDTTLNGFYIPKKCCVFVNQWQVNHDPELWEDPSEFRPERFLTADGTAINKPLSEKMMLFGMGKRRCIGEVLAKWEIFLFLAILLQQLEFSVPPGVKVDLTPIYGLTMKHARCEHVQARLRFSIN
The experiment in a line: Inhibition of CYP1A2 in human liver microsomes at 10 uM using phenacetin substrate preincubated for 5 mins before NADPH addition and measured after 20 mins post NADPH addition. The data set is classed as ADME. Particulars: probe phenacetin. The procedure, abridged:
as §2

Data set [6] deals with T2, Cytochrome P450 2D6. The experiment in a line: Time dependent inhibition of CYP2D6 in human liver microsomes at 10 uM using dextromethorphan substrate preincubated for 5 mins before NADPH addition and measured after 20 mins post NADPH addition. The format is ADME.
The target in data set [7] is Cytochrome P450 2C19 (Homo sapiens, UniProt P33261). The experiment in a line: Time dependent inhibition of CYP2C19 in human liver microsomes at 10 uM using mephenytoin substrate preincubated for 5 mins before NADPH addition and measured after 20 mins post NADPH addition. The data set is classed as ADME.
Chain of Cytochrome P450 2C19 (P33261 whole entry): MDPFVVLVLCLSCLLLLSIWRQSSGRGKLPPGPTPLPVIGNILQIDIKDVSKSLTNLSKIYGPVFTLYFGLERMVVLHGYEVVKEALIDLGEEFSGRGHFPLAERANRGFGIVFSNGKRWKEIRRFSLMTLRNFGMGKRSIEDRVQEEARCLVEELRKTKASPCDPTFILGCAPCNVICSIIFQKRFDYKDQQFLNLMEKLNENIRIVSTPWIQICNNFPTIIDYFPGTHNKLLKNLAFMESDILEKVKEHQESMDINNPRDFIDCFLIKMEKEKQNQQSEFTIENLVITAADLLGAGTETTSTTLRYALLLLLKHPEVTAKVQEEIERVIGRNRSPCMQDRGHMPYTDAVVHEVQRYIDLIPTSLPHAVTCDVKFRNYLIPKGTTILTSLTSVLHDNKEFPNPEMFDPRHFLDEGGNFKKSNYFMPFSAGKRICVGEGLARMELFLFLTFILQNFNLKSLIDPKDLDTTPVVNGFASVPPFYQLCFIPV
Data set [8] in a line: Growth inhibition of human MM1S cells after 72 hrs by CellTiter-Glo luminescent cell viability assay. Particulars: MM1.S.
Data set [9] has as its target T1, Bromodomain-containing protein 4. Nature of the data set: Inhibition of BRD4 in human HT-29 cells assessed as reduction in c-Myc protein expression at 5 and 10 uM after 24 hrs by Western blotting method. The data set is classed as cell-based. In short, it runs like this:
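HT-29 cells seeded overnight, then treated 24 h; lysed in 1×SDS buffer (50 mmol/L Tris-HCl pH 6.8, 100 mmol/L DTT, 2% SDS, 10% glycerol), boiled 10 min. c-Myc immunoblotted with GAPDH loading control, peroxidase secondary antibodies, ECL detection. Repeated three times.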
In general terms: A western blot detects proteins with antibodies after separation by electrophoresis.

Data set [10] has the same target. The experiment in a line: Inhibition of BRD4 in human HT-29 cells assessed as reduction in c-myc mRNA expression at 0.3125 uM to 5 uM uM after 24 hrs by RT-qPCR method. The format is cell-based. The procedure, abridged:
(§4)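 HT-29 cells seeded overnight and exposed to compounds for 24 h; total RNA isolated, reverse-transcribed, and analysed by RT-qPCR with c-myc primers. Relative c-myc mRNA normalised to β-actin and expressed versus untreated control.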

For data set [11] the target is unchanged. Nature of the data set: Inhibition of BRD4 in human HT-29 cells assessed as reduction in c-myc mRNA expression at 5 uM after 24 hrs by RT-qPCR method. The format is cell-based. The procedure, abridged: as §4
Data set [12] deals with CYP2D6 (Homo sapiens, UniProt P10635). The data set is described as §1. The data set is classed as ADME. Particulars: liver microsomes, probe dextromethorphan. The procedure, abridged: as §2
Chain of CYP2D6 (P10635 whole entry): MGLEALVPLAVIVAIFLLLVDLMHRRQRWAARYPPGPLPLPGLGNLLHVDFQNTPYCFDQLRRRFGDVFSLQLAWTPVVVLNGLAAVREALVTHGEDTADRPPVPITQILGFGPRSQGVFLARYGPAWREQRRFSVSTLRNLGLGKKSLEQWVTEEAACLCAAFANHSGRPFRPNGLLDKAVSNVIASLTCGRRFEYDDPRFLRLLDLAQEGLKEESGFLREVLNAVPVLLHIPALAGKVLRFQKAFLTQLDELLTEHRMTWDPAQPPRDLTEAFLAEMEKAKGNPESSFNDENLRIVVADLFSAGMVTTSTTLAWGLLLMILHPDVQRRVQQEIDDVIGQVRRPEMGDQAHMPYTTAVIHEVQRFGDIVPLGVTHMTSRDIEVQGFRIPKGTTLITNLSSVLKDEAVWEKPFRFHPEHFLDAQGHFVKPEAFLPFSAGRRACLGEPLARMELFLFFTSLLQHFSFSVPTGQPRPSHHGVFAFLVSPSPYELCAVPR
For data set [13], the target named is T4, Cytochrome P450 2C9 (Homo sapiens, UniProt P11712). The data set is described as §3. Particulars: microsomes, 20 min, 10 µM. The format is ADME. The procedure, abridged:
as §2

Data set [14] has as its target T4, Cytochrome P450 2C9. The experiment in a line: Time dependent inhibition of CYP2C9 in human liver microsomes at 10 uM using diclofenac substrate preincubated for 5 mins before NADPH addition and measured after 20 mins post NADPH addition. The format is ADME.
Data set [15] deals with T1, Bromodomain-containing protein 4. The experiment in a line: Inhibition of BRD4 in human HT-29 cells assessed as reduction in c-myc mRNA expression at 0.3125 uM after 24 hrs by RT-qPCR method. The data set is classed as cell-based. The procedure, abridged:
as §4

Data set [16] concerns the target Cytochrome P450 3A4 (Homo sapiens, UniProt P08684). The experiment in a line: Time dependent inhibition of CYP3A4 in human liver microsomes at 10 uM using midazolam substrate preincubated for 5 mins before NADPH addition and measured after 20 mins post NADPH addition. The format is ADME.
For data set [17], the target named is T5, Cytochrome P450 1A2 (Homo sapiens, UniProt P05177).
T5 sequence (P05177 whole entry): T3 sequence (P05177 whole entry)
The experiment in a line: Time dependent inhibition of CYP1A2 in human liver microsomes at 10 uM using phenacetin substrate preincubated for 5 mins before NADPH addition and measured after 20 mins post NADPH addition. The format is ADME.

T2 sequence (P10635 whole entry): as above
Chain of Cytochrome P450 3A4 (P08684 whole entry): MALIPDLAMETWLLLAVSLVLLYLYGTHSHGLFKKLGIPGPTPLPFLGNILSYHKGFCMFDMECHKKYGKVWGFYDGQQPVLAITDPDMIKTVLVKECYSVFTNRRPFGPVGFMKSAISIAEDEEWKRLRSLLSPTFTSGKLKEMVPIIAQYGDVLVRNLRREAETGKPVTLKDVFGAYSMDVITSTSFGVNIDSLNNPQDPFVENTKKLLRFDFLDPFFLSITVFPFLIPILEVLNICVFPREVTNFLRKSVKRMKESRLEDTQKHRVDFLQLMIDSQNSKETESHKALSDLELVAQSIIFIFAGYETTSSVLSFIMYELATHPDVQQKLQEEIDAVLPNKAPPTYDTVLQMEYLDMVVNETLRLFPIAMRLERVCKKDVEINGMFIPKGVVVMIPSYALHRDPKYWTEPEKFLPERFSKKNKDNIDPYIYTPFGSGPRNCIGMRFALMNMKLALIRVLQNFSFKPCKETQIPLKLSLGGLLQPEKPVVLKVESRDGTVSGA
Chain of CYP2C9 (P11712 whole entry): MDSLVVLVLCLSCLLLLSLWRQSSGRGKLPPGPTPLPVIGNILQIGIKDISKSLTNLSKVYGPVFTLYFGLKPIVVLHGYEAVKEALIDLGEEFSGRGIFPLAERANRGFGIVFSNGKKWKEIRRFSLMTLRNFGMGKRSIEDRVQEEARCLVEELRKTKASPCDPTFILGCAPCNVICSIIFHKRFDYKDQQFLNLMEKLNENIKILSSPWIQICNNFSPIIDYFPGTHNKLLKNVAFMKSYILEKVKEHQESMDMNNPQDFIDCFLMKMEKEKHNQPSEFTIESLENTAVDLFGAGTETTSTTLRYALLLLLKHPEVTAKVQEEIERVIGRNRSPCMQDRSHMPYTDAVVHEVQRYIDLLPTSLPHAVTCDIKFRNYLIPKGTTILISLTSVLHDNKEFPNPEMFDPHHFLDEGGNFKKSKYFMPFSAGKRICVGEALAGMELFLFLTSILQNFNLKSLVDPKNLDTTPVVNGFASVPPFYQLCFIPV
T4 sequence (P11712 whole entry): as above

Turning to `COc1ccc(-c2csc(=O)[nH]2)cc1S(=O)(=O)NC1CCCC1`, the IC50 in data set [1] came out at 760 nM; in data set [2], 3930 nM; in [8], 2420 nM. The “inhibition (INH)” value in [3] was “Not Active”. The inhibition at 20 min, 10 µM in data set [4] was found to be 10%; in data set [5] it was 3%. Besides, the TDI entry in data set [6] and in data set [7] was “Active” throughout.

In the case of `Cc1c(Br)cc(-c2csc(=O)[nH]2)cc1S(=O)(=O)NC1CCCC1`, the IC50 turned out to be 60 nM in [1], 5460 nM in data set [2] and 999 nM in [8]. The inhibition result in data set [9] and in data set [10] was “Active” each time. Besides, the inhibition in [11] is more than 60%. Also, the figures for the inhibition at 20 min, 10 µM in data set [12] and in [5] were 39% and 47%, respectively. In addition, in [13], the “inhibition (INH)” value is “Not Active”. The TDI entry in data set [14] is “Active”.

Turning to `Cc1c(N)cc(-c2csc(=O)[nH]2)cc1S(=O)(=O)NC1CCCC1`, the IC50 came out at 140 nM in data set [1], 860 nM in data set [2] and 570 nM in [8]. Besides, the inhibition entry in data set [9], in data set [10] and in data set [15] was “Active” in each case. In data set [11], the inhibition was 90%. Further, the inhibition at 20 min, 10 µM amounted to 3% in data set [12] and 17% in [5]. In data set [13], the “inhibition (INH)” value is reported as “Not Active”. In addition, the TDI entry in [16], in [6], in data set [14], in data set [17] and in data set [7] was “Not Active” throughout.

Take `Nc1ccc(-c2csc(=O)[nH]2)cc1S(=O)(=O)NC1CCCC1`: the values for the IC50 in data set [1], in data set [2] and in data set [8] were 120 nM, 3280 nM and 793 nM, respectively. The inhibition at 20 min, 10 µM in data set [12] turned out to be 18%; in [4], 74%; in data set [5], 22%. Further, in [16], the TDI result is reported as “Active”.

For the compound `Cc1ccc(-c2csc(=O)[nH]2)cc1S(=O)(=O)NC1CCCC1`, the IC50 was 220 nM in data set [1], 3950 nM in data set [2] and 1900 nM in data set [8]. The inhibition at 20 min, 10 µM in data set [12] was 27%; in [5], 52%. Besides, the “inhibition (INH)” value in data set [13] is “Not Active”. For the same compound, the TDI entry in data set [14] and in [7] was “Active” throughout.

Take `O=C(Nc1cc(-c2csc(=O)[nH]2)cc(S(=O)(=O)NC2CCCC2)c1)C1CC1`: the IC50 in data set [1] worked out at 60 nM; in [2], 5690 nM; in data set [8] it was 1060 nM. Moreover, the inhibition result in [9] and in [10] was “Active” in each case. For the same compound, in data set [11], the inhibition was more than 60%. Moreover, the inhibition at 20 min, 10 µM in data set [12] was 17%; in data set [4], 14%; in data set [5], 29%. Also, the TDI entry in data set [16], in [6], in [14], in data set [17] and in data set [7] was “Not Active” each time.
